Tests used:
Mus musculus [1] = test: Analgesic activity in ICR mouse assessed as pain threshold variation at 0.13 mmol/kg, ip after 30 mins by tail flick test; format: functional
Summary of the method: (§1)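 Male ICR mice (25 2 g), 12/12 light/dark cycle, 21 2 °C, acclimated one day. Single ip injection in 0.2 ml saline with 0.01 ml DMSO and 0.02 ml Tween 80. Tail-flick pain threshold measured before dosing (BPT) and at 30 min intervals for 150 min. PTV = (post-dose threshold − BPT)/BPT, averaged per animal. Saline controls; ANOVA, p < 0.05.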

Mus musculus [2] = test: Analgesic activity in ICR mouse assessed as pain threshold variation at 0.13 mmol/kg, ip after 60 mins by tail flick test; format: functional; summary of the method: as §1
Mus musculus [3] = test: Analgesic activity in ICR mouse assessed as pain threshold variation at 0.13 mmol/kg, ip after 90 mins by tail flick test; format: functional; summary of the method: as §1
Mus musculus [4] = test: Analgesic activity in ICR mouse assessed as pain threshold variation at 0.13 mmol/kg, ip after 120 mins by tail flick test; format: functional; summary of the method: as §1
Mus musculus [5] = test: Analgesic activity in ICR mouse assessed as pain threshold variation at 0.13 mmol/kg, ip after 150 mins by tail flick test; format: functional; summary of the method: as §1
Mus musculus [6] = test: Effect on bleeding time in ICR mouse tail at 1.3 mmol/kg, ip after 5 mins; format: functional
Summary of the method: (§2)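 Mice given 1.30 mmol/kg body weight. Tail bleeding time measured before dosing and at 5, 15, 30 and 60 min after dosing. Saline as vehicle control.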

Mus musculus [7] = test: Effect on bleeding time in ICR mouse tail at 1.3 mmol/kg, ip after 15 mins; format: functional; summary of the method: as §2
Mus musculus [8] = test: Effect on bleeding time in ICR mouse tail at 1.3 mmol/kg, ip after 30 mins; format: functional; summary of the method: as §2
Mus musculus [9] = test: Effect on bleeding time in ICR mouse tail at 1.3 mmol/kg, ip after 60 mins; format: functional; summary of the method: as §2
Aorta [10] = test: Vasorelaxant activity in rat aortic strips assessed as inhibition of noradrenaline-induced vasoconstriction at 500 umol/l; format: functional; set-up: scale not given: the % may be the effect or the level left
Aorta [11] = test: Vasorelaxant activity in rat aortic strips assessed as inhibition of noradrenaline-induced vasoconstriction at 100 umol/l; format: functional; set-up: scale not given: the % may be the effect or the level left
Aorta [12] = test: Vasorelaxant activity in rat aortic strips assessed as inhibition of noradrenaline-induced vasoconstriction at 20 umol/l; format: functional; set-up: scale not given: the % may be the effect or the level left
Mus musculus [13] = test: Analgesic activity in ICR mouse assessed as pain threshold variation at 0.013 mmol/kg, ip after 30 mins by tail flick test; format: functional, organism-based; summary of the method: as §1
Mus musculus [14] = test: Analgesic activity in ICR mouse assessed as pain threshold variation at 0.013 mmol/kg, ip after 60 mins by tail flick test; format: functional, organism-based; summary of the method: as §1
Mus musculus [15] = test: Analgesic activity in ICR mouse assessed as pain threshold variation at 0.013 mmol/kg, ip after 90 mins by tail flick test; format: functional, organism-based; summary of the method: as §1
Mus musculus [16] = test: Analgesic activity in ICR mouse assessed as pain threshold variation at 0.013 mmol/kg, ip after 120 mins by tail flick test; format: functional, organism-based; summary of the method: as §1
Mus musculus [17] = test: Analgesic activity in ICR mouse assessed as pain threshold variation at 0.013 mmol/kg, ip after 150 mins by tail flick test; format: functional, organism-based; summary of the method: as §1
Mus musculus [18] = test: Analgesic activity in ICR mouse assessed as pain threshold variation at 0.0013 mmol/kg, ip after 30 mins by tail flick test; format: functional, organism-based; summary of the method: as §1
Mus musculus [19] = test: Analgesic activity in ICR mouse assessed as pain threshold variation at 0.0013 mmol/kg, ip after 60 mins by tail flick test; format: functional, organism-based; summary of the method: as §1
Mus musculus [20] = test: Analgesic activity in ICR mouse assessed as pain threshold variation at 0.0013 mmol/kg, ip after 90 mins by tail flick test; format: functional, organism-based; summary of the method: as §1
Mus musculus [21] = test: Analgesic activity in ICR mouse assessed as pain threshold variation at 0.0013 mmol/kg, ip after 120 mins by tail flick test; format: functional, organism-based; summary of the method: as §1
Mus musculus [22] = test: Analgesic activity in ICR mouse assessed as pain threshold variation at 0.0013 mmol/kg, ip after 150 mins by tail flick test; format: functional, organism-based; summary of the method: as §1

Structure (SMILES)	Activity (Mus musculus [1])	Activity (Mus musculus [2])	Activity (Mus musculus [3])	Activity (Mus musculus [4])	Activity (Mus musculus [5])	TIME (Mus musculus [6])	TIME (Mus musculus [7])	TIME (Mus musculus [8])	TIME (Mus musculus [9])	Activity (Aorta [10])	Activity (Aorta [11])	Activity (Aorta [12])	further results
CC1(C)N=C(c2ccc(Br)cc2)N([O])C1(C)C	41.3	35.6	59.8	60	76.5	0.0324 h	0.0326 h	0.0324 h	0.0326 h	34.8%	23%	6.89%	
COc1ccc(C2=NC(C)(C)C(C)(C)N2[O])cc1OC	44.9	60.2	59.5	78.4	55.6	0.0329 h	0.033 h	0.0332 h	0.0335 h	33.7%	22.3%	6.66%	
CC1(C)N=C(c2ccc(Cl)cc2)N([O])C1(C)C	59.3	66.3	61.7	50.8	84.5	0.0331 h	0.0326 h	0.0328 h	0.0326 h	36.6%	23.8%	7.19%	
CC1(C)N=C(c2ccccc2F)N([O])C1(C)C	62.2	67.8	63.3	62	86.8	0.0331 h	0.0329 h	0.0328 h	0.0326 h	23.4%	14.9%	5%	Activity (Mus musculus [13]): 49.3; Activity (Mus musculus [14]): 51.3; Activity (Mus musculus [15]): 50.7; Activity (Mus musculus [16]): 49.8; Activity (Mus musculus [17]): 64.5; Activity (Mus musculus [18]): 31.3; Activity (Mus musculus [19]): 33.5; Activity (Mus musculus [20]): 31.8; Activity (Mus musculus [21]): 30.4; Activity (Mus musculus [22]): 44.5
COc1cc(C2=NC(C)(C)C(C)(C)N2[O])ccc1O	54.2	42.9	66.3	43.2	40.9	0.0327 h	0.0323 h	0.0327 h	0.0329 h	6.55%	6.09%	5.98%	
CC1(C)N=C(c2ccc([N+](=O)[O-])cc2)N([O])C1(C)C	56.5	60.5	58	35.9	52.3	0.0332 h	0.0331 h	0.0329 h	0.033 h	36.5%	24.4%	7.36%	
Cc1ccc(C2=NC(C)(C)C(C)(C)N2[O])cc1	40.2	53.6	43.7	35.2	25.5	0.0327 h	0.0324 h	0.0328 h	0.0328 h	31.8%	20%	7%	
COc1ccc(C2=NC(C)(C)C(C)(C)N2[O])cc1O	33.1	48.2	48.4	56.4	59.8	0.0326 h	0.0325 h	0.0328 h	0.0326 h	16.6%	11%	5.36%	
CC1(C)N=C(c2ccccc2)N(O)C1(C)C	40.6	36.99	34	32.14	33.48					17.25%	11.04%	5.44%	Time (Mus musculus [6]): 118.2 s; Time (Mus musculus [7]): 117.4 s; Time (Mus musculus [8]): 119.3 s; Time (Mus musculus [9]): 118.2 s
CC1(C)N=C(c2ccccc2[N+](=O)[O-])N([O])C1(C)C	38.4	66.9	57.2	23.4	19.7	0.0326 h	0.0327 h	0.0326 h	0.0324 h	35.6%	20.4%	6.98%	
CC1(C)N=C(c2ccccc2O)N([O])C1(C)C	48.6	45.4	64.2	70.2	62.2	0.0324 h	0.0329 h	0.0325 h	0.0324 h	20.3%	13.4%	6.01%	
CC1(C)N=C(c2ccc3c(c2)OCO3)N([O])C1(C)C	52.8	65	74	58.3	25.4	0.0326 h	0.0324 h	0.0328 h	0.0324 h	37.4%	24.5%	8.1%	
COc1ccc(C2=NC(C)(C)C(C)(C)N2[O])cc1	35.3	103	99.3	68.7	53	0.0327 h	0.0324 h	0.0331 h	0.0331 h	35.1%	23.1%	6.88%	Activity (Mus musculus [13]): 25; Activity (Mus musculus [14]): 89.7; Activity (Mus musculus [15]): 82.5; Activity (Mus musculus [16]): 50.2; Activity (Mus musculus [17]): 34.4; Activity (Mus musculus [18]): 14.9; Activity (Mus musculus [19]): 55.2; Activity (Mus musculus [20]): 50.5; Activity (Mus musculus [21]): 38.4; Activity (Mus musculus [22]): 22.6
CC1(C)N=C(c2cccc([N+](=O)[O-])c2)N([O])C1(C)C	49.8	66.4	47.4	43.5	41.8	0.0329 h	0.0324 h	0.0327 h	0.0328 h	34.3%	22.1%	6.72%	
CC1(C)N=C(c2cccc(O)c2)N([O])C1(C)C	49.6	50.3	54	72.7	70.8	0.033 h	0.0326 h	0.0331 h	0.0326 h	35.7%	23%	7.06%	Activity (Mus musculus [13]): 35.7; Activity (Mus musculus [14]): 37.8; Activity (Mus musculus [15]): 42.8; Activity (Mus musculus [16]): 59.9; Activity (Mus musculus [17]): 52.1; Activity (Mus musculus [18]): 24.2; Activity (Mus musculus [19]): 25.6; Activity (Mus musculus [20]): 30.7; Activity (Mus musculus [21]): 35.2; Activity (Mus musculus [22]): 33.5
CN(C)c1ccc(C2=NC(C)(C)C(C)(C)N2[O])cc1	30.4	35.5	36.2	34.3	27.9	0.0331 h	0.033 h	0.0329 h	0.0327 h	40%	26%	8.02%	
CC1(C)N=C(c2ccc(Cl)c(Cl)c2)N([O])C1(C)C	50.6	72.8	55.7	28.8	27	0.0334 h	0.0331 h	0.0331 h	0.033 h	34.4%	22.7%	6.74%	
CC1(C)N=C(c2ccc(O)cc2)N([O])C1(C)C	55.7	70.8	75.9	55.5	29.9	0.0328 h	0.0325 h	0.0326 h	0.0327 h	8.71%	7.66%	5.36%	
CC1(C)N=C(c2ccc(Cl)cc2Cl)N([O])C1(C)C	39.6	63.3	48.4	30.5	14.8	0.0329 h	0.033 h	0.0326 h	0.0327 h	34.8%	23%	6.86%	
COc1ccc(C2=NC(C)(C)C(C)(C)N2[O])c(OC)c1	42	59.7	62.5	71.2	32.4	0.0331 h	0.0324 h	0.0327 h	0.0328 h	37.1%	24%	7.33%	

Reference: ChEMBL document CHEMBL1147875, “Novel 1-oxyl-2-substitutedphenyl-4,4,5,5-tetramethylimidazolines: synthesis, selectively analgesic action, and QSAR analysis” (2007)
